Where “and” joins values, the source holds several entries; their conditions need not be identical. Identical values can stand only once. Like-named read-outs stand apart in the source and are kept apart here.

The target in assay [1] is T1, PIM-1 kinase (Homo sapiens, UniProt P11309). Conditions: read-out: IC50 ± SD PIM-1 kinase inhibition; previously reported value ref 32; cited from earlier work.
The test system of assay [2] is MCF-10A cells. The assay is described as follows: MTT cytotoxicity assay against normal MCF-10A cells. Conditions: for IC50: Homo sapiens, MCF-10A, read-out: IC50 ± SD MCF-10A; for IC50 ± SD MCF-10A: MTT assay, normal MCF-10A cells, mean ± SD, n = 3. The format is cell-based. In short, it runs like this: (§1)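 Cells kept in RPMI-1640 with L-glutamine at 37 °C under 5% CO2. Plated at 5 × 10^4 cells per well in triplicate. Next day they received test compound at 0.01, 0.1, 1, 10 and 100 μM. Viability read by MTT. IC50 came from a nonlinear dose–response fit of % viability against concentration.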

The target of assay [3] is T1, PIM-1 kinase. The assay is described as follows: PIM-1 kinase inhibitory assay. The format is biochemical. The conditions noted are these: for % of PIM-1 inhibition: concentration not given.
Assay [4] has as its system HepG2 cells. The assay is described as follows: MTT cytotoxicity assay against HepG2 cells. The format is cell-based, human. In short, it runs like this: as §1
(In general: Formazan colour is commonly taken as a measure of viable cells.)

For assay [5], the system named is P53, Bax, caspases-3,8,9, Bcl-2 and PIM-1 gene expression in MCF-7 cells. The assay is described as follows: RT-PCR of apoptosis-related genes. The format is cell-based, human. Conditions: MCF-7, IC50 = 0.57 μM, 48 h, normalized to β-actin, control = 1. In short, it runs like this: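 MCF-7 cells treated with test compound for 48 h, then taken for RT-PCR of apoptosis-related genes. Ct values were normalised to β-actin to give relative expression as fold change versus untreated control (set to 1). Values average three independent runs.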

Assay [6] concerns MCF-7 cells. The assay is described as follows: Annexin V/PI staining flow cytometry. The format is cell-based, human. The conditions noted are these: MCF-7 cells treated at IC50 = 0.57 μM, 48 h. In short, it runs like this:
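MCF-7 cells seeded at 3–5 × 10^5 per well, incubated overnight, then exposed to test compound for 48 h. Supernatant and cells collected and rinsed in ice-cold PBS. Resuspended in annexin binding buffer (CaCl2, NaCl, Hepes/NaOH, pH 7.4) with annexin V-FITC (1:100) and PI (10 μg mL−1), kept 30 min in the dark, then analysed on a FACSCalibur flow cytometer.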

The subject of assay [7] is MCF-7 cells. The assay is described as follows: DNA content flow cytometry cell cycle analysis. The format is cell-based, human. Conditions: MCF-7 cells treated at IC50 = 0.57 μM, 48 h.
The mark [8] stands for this setting: read-out: IC50 ± SD HepG2, MTT assay, liver cancer HepG2 cells, mean ± SD, n = 3.

T1 sequence (P11309 whole entry): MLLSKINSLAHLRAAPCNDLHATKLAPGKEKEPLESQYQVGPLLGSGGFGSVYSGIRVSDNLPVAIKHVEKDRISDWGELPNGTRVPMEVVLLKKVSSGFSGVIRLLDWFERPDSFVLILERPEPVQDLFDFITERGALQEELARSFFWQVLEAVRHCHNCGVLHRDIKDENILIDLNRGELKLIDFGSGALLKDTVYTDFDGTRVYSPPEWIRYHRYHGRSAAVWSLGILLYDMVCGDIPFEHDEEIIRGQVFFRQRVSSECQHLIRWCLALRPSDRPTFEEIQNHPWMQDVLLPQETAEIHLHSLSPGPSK

The term IC50 denotes the concentration needed to halve the response being measured. For the compound `N[C@H]1CC[C@H](Nc2nc(Nc3cccc(C(F)(F)F)c3)c3c(=O)[nH]ccc3n2)CC1` [SKI-O-068], the IC50 in assay [1] is 123 ± 14 nM.

Consider `N#Cc1c(-c2ccc(Cl)cc2)c2c(=O)[nH]nnc2n(C2CCCCC2)c1=O` [Compound 11, 5-(4-Chlorophenyl)-8-cyclohexyl-4,7-dioxo-3,4,7,8-tetrahydropyrido[2,3-d][1,2,3]triazine-6-carbonitrile], for which, in assay [2], the IC50 is at least 50000 nM and the “IC50 ± SD MCF-10A” value is “non-toxic”. Besides, in assay [3], the IC50 was found to be 21.4 ± 0.24 nM and the “% of PIM-1 inhibition” value was 92.1 ± 1.9%.

On to `N#Cc1c(-c2ccc(Cl)cc2)c2c(=O)[nH]c(-c3ccc(Cl)cc3Cl)nc2n(C2CCCCC2)c1=O` [Compound 4, 5-(4-Chlorophenyl)-8-cyclohexyl-2-(2,4-dichlorophenyl)-4,7-dioxo-3,4,7,8-tetrahydropyrido[2,3-d]pyrimidine-6-carbonitrile], for which the IC50 in assay [4] (setting [8]) is 1130 ± 190 nM. In assay [5], the “Bax gene expression fold change” value was 6.7 fold, the “Bcl-2 gene expression fold change” value came out at 0.11 fold, the “P53 gene expression fold change” value came to 7.9 fold and the “PIM-1 gene expression fold change” value worked out at 0.31 fold. In addition, in assay [5], the “caspase-3 gene expression fold change” value was 11.2 fold, the “caspase-8 gene expression fold change” value is on record as 1.23 fold and the “caspase-9 gene expression fold change” value came out at 8.9 fold. In assay [6], the “early apoptosis (Q4)” value came out at 22.11%; the “increase of cell apoptosis versus untreated control” value was 58.29 fold and 58.3 fold; the “late apoptosis (Q2)” value is on record as 14.03%. In assay [6] (untreated control 0.62%), this compound registered a total apoptosis of 36.14%. Also, the “cell population at G2/M phase” value in assay [7] (control 18.86%) amounted to 4.47%. In addition, the “cell population at G1 phase” value in assay [7] (control 48.37%) came out at 56.36%. For the same compound, in assay [2], the IC50 amounted to 47600 ± 3100 nM and the “IC50 ± SD MCF-10A” value is on record as “non-toxic”. Moreover, in assay [3], the IC50 is 11.4 ± 0.13 nM and the “% of PIM-1 inhibition” value is 97.8 ± 1.8%.

`CN[C@@H]1C[C@H]2O[C@@](C)([C@@H]1OC)n1c3ccccc3c3c4c(c5c6ccccc6n2c5c31)C(=O)NC4` [Staurosporine, reference compound]: the IC50 in assay [4] (Homo sapiens, HepG2, read-out: IC50 ± SD HepG2) was determined as 5070 ± 360 nM.

On to `N#Cc1c(-c2ccc(Cl)cc2)c2c(=O)[nH]c(=S)[nH]c2n(C2CCCCC2)c1=O` [Compound 10, 5-(4-Chlorophenyl)-8-cyclohexyl-4,7-dioxo-2-thioxo-1,2,3,4,7,8-hexahydropyrido[2,3-d]pyrimidine-6-carbonitrile], for which, in assay [2], the IC50 is at least 50000 nM and the “IC50 ± SD MCF-10A” value is “non-toxic”. Moreover, in assay [3], the IC50 stood at 17.2 ± 0.2 nM and the “% of PIM-1 inhibition” value is reported as 94.6 ± 2.1%.

For the compound `N#Cc1c(-c2ccc(Cl)cc2)c2c(=O)[nH]cnc2n(C2CCCCC2)c1=O` [Compound 9, 5-(4-Chlorophenyl)-8-cyclohexyl-4,7-dioxo-3,4,7,8-tetrahydropyrido[2,3-d]pyrimidine-6-carbonitrile], the IC50 in assay [4] (setting [8]) turned out to be 4600 ± 340 nM.

Regarding `N#Cc1c(-c2ccc(Cl)cc2)c2c(=O)[nH]c(CCl)nc2n(C2CCCCC2)c1=O` [Compound 6, 2-(Chloromethyl)-5-(4-chlorophenyl)-8-cyclohexyl-4,7-dioxo-3,4,7,8-tetrahydropyrido[2,3-d]pyrimidine-6-carbonitrile], in assay [2], the IC50 came to 43500 ± 2900 nM and the “IC50 ± SD MCF-10A” value is recorded as “non-toxic”. Further, in assay [3], the IC50 was determined as 34.6 ± 0.18 nM and the “% of PIM-1 inhibition” value was found to be 89.6 ± 2.1%.

The record behind these values is publication PMC10996840 (RSC Advances, 2024).
